From article PMC4504105 (Journal of Cancer, 2015)
Blank lines part the entries; values can stand above or below the compound they belong to.

Tests used:
Bcap37 cells = experiment: Cancer cell proliferation; format: cell-based; settings: read-out: IC50, proliferation, 48 h
How it was run: (§1)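 PC-3M, […] or Bcap37 cells kept in RPMI 1640 with 10% FBS and 1% penicillin/streptomycin, 37°C, 5% CO2. In 96-well plates, treated 48 h with graded concentrations of test compound or of a reference proteasome inhibitor in parallel. Survival by sulforhodamine B staining. IC50 given as mean ± SD, three independent experiments.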

Viscera = format: in vivo, Balb/c male nude mice; settings: all three doses (1.25, 2.25, 3.25 mg/kg), P>0.05
How it was run: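 Organ index from the PC-3M xenograft mice (male Balb/c nude; saline, reference inhibitor or test compound at 1.25, 2.25, 3.25 mg/kg i.p. twice weekly, 11 doses over 36 days). On day 37, body weight recorded, then mice killed; heart, liver, lung, brain, kidney and spleen excised and weighed. Group means ± SD compared with control by Student's t-test.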

[1] = system: cell cycle proteins in PC-3M cell xenograft tumors; experiment: Western blot analysis, xenograft tumor tissue; format: in vivo, Balb/c male nude mice; settings: p<0.05
How it was run: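 Western blot on PC-3M xenograft tumours from mice dosed i.p. twice weekly. Tissue ground and lysed, whole protein on 10% SDS-PAGE, blotted to nitrocellulose, blocked with 5% milk. Primary antibodies against cyclin B1, p21, p27, wee 1 and others overnight at 4°C, then anti-mouse/anti-rabbit secondaries. ECL imaging; Student's t-test against control.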

[2] = system: 26S proteasomes from PC-3M cells, chymotrypsin-like (CT-L) activity; experiment: 26S proteasome activity assay, CT-L; format: biochemical; settings: 1h; for IC50: read-out: IC50 for CT-L, 26S proteasomes, 37°C
[3] = system: 26S proteasomes from PC-3M cells, trypsin-like (T-L) activity; experiment: 26S proteasome activity assay, T-L; format: biochemical; settings: 1h; for IC50: read-out: IC50 for T-L, 26S proteasomes, 37°C
HL-60 cells = experiment: Cancer cell proliferation; format: cell-based; settings: read-out: IC50, proliferation, 48 h
How it was run: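 HL-60 in RPMI 1640 with 10% FBS and penicillin/streptomycin at 37°C, 5% CO2. Seeded in 96-well format and exposed 48 h to a range of test compound concentrations, with a reference proteasome inhibitor run alongside. Survival by MTT. IC50 reported as mean ± SD over three independent experiments.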

[4] = system: ubiquitinated and cell cycle proteins in PC-3M cells; experiment: Western blot analysis, PC-3M cells; format: cell-based
How it was run: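 PC-3M cells exposed 48 h to a series of test compound concentrations (12.5-100 nM for cell-cycle proteins), then lysed. 10% SDS-PAGE, nitrocellulose, 5% milk block. Primary antibodies (ubiquitin, wee 1, cyclin B1, p27, p21, GAPDH) overnight at 4°C; anti-mouse/anti-rabbit secondaries; ECL detection. Three independent experiments; Student's t-test against control.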

PC-3M cells [5] = experiment: Cell cycle assay; format: cell-based; settings: 48 h
PC-3M cell xenograft = experiment: PC-3M xenograft tumor model; format: in vivo, Balb/c male nude mice; settings: intraperitoneal, twice weekly, day 37
How it was run: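 Male Balb/c nude mice, 4-5 weeks, SPF. 3×10^6 PC-3M cells in PBS injected s.c. into the right flank. At about 0.2 cm3, randomised to 5 groups of 7: saline, reference inhibitor 1.25 mg/kg, test compound 1.25, 2.25 or 3.25 mg/kg. Dosed i.p. twice weekly, 11 times over 36 days. Volume = a×b²/2, measured before each dose; final measurement on day 37.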

[6] = biological target: T1, 26S proteasomes from PC-3M cells, post-glutamyl peptide hydrolase (PGPH) activity (Homo sapiens, UniProt P28072); experiment: 26S proteasome activity assay, PGPH; format: biochemical; settings: 1h
T1 sequence (P28072 35-239): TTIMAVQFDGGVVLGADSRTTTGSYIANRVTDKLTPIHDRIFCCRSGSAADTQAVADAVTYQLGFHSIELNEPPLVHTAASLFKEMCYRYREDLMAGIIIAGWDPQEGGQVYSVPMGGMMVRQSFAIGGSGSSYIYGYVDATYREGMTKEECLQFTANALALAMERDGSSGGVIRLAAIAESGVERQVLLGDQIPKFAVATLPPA

Bel-7740 cells = experiment: Cancer cell proliferation; format: cell-based; settings: read-out: IC50, proliferation, 48 h
How it was run: as §1

PC-3M cells [7] = experiment: Cancer cell proliferation; format: cell-based
How it was run: as §1

[8] = system: proteasome β catalytic sites in PC-3M cells; experiment: Proteasome activity profiling in intact cells; format: cell-based; settings: 12.5-400 nM, 3 h
How it was run: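 PC-3M cells treated 3 h with test compound (12.5-400 nM), washed and harvested; proteasomes extracted as for the activity assay. Lysates labelled with Me4BodipyFL-Ahx3Leu3VS (5 μM) for 1 h at 37°C, boiled in sample buffer. 20 μg protein per lane on 12.5% SDS-PAGE, in-gel fluorescence scan. Band integrated optical density quantified; three independent experiments.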

IC50 (Bcap37 cells): 879 ± 18.2 nM | Impact on viscera index (body, heart, liver, brain, kidney, spleen and lung) (Viscera): slightly impacted | IC50 [2]: 123 ± 18 nM | IC50 [3]: 1.24 ± 0.077 µM | IC50 (HL-60 cells): 170 ± 9.9 nM | IC50 ([6]; read-out: IC50 for PGPH, 26S proteasomes, 37°C): 714 ± 44 nM | PGPH activity inhibited ([6]; various YSY01A concentrations): 12-48% | IC50 (Bel-7740 cells): 286 ± 13.2 nM | IC50 (PC-3M cells [7]; read-out: IC50, proliferation, 48 h): 150 ± 9 nM
Structure (SMILES): CC(C)C[C@H](NC(=O)[C@H](Cc1ccc2ccccc2c1)NC(=O)[C@H](CC(C)C)NC(=O)c1cnccn1)B(O)O [YSY01A, N-(2-Pyrazinecarbonyl)-L-leucine-L-(2-naphthyl)-alanine-L-leucine boronic acid]
Protein (cyclinB1, p21, p27, P-cdc2 (tyr15), wee 1) expression from tumor tissue [1]: enhanced | CT-L activity inhibited ([2]; various YSY01A concentrations): 34-86% | T-L activity inhibited ([3]; various YSY01A concentrations): 12-43% | Protein (cyclinB1, p21, p27, P-cdc2 (tyr15), wee 1) expression ([4]; 12.5-100 nM, 48 h, p<0.05 versus control): increased | Concentration causing ubiquitinated protein accumulation ([4]; 48h): 25 nM | Increase of cells in the G2/M phase (PC-3M cells [5]; 50 nM): 14% | Increase of cells in the G2/M phase (PC-3M cells [5]; 100 nM): 44% | Tumor growth inhibition (final tumor volume) (PC-3M cell xenograft; 1.25 mg/kg): 45.7% | Tumor growth inhibition (final tumor volume) (PC-3M cell xenograft; 2.25 mg/kg): 52.8% | Tumor growth inhibition (final tumor volume) (PC-3M cell xenograft; 3.25 mg/kg): 60.1% | Inhibition efficacy relative to PS341 (PC-3M cells [7]; 48h): three times highter | β5i, β2, β2i, β1 and β1i/β5 fluorgenic bands [8]: decreased

IC50 [2]: 71 ± 1 nM | IC50 [3]: 5.35 ± 0.057 µM
Structure (SMILES): CC(C)C[C@H](NC(=O)[C@H](Cc1ccccc1)NC(=O)c1cnccn1)B(O)O [PS341, reference compound]
Tumor growth inhibition (final tumor volume) (PC-3M cell xenograft; 1.25 mg/kg): 49.6%
